{"data": "Experimental data pooled from the literature", "observed": "cell growth or viability", "note": "Compare with care: the assays were run in different laboratories."}
{"Compound": "CCn1c2ccccc2c2cc(C3CC(c4cc5cccc(OC)c5oc4=O)=NN3C(N)=O)ccc21 (centres unmarked)", "cell line": "NRK-52E", "technique": "MTT", "time": "24 h", "quantity": "IC50", "result": "40.3 µM"}
{"Compound": "CC(C)n1cc(C(c2ccc(/C=C/C(=O)O)s2)c2cn(C(C)C)c3ccccc23)c2ccccc21", "cell line": "KG-1", "tested at": "5 µM", "time": "48 h", "quantity": "inhibition", "result": "12%"}
{"Compound": "C/C(=N\\NC(=O)c1cccc(S(=O)(=O)N2CCN(C)CC2)c1)c1cc(Cl)ccc1O", "cell line": "MOLM-13", "technique": "resazurin", "time": "96 h", "quantity": "EC50", "result": "0.285 µM"}
{"Compound": "COc1cccc(Oc2ccccc2NC(=O)CNC(=O)c2cccc3ccccc23)c1", "cell line": "Malme-3M", "technique": "SRB", "time": "48 h", "quantity": "GI50", "result": "17 µM"}
{"Compound": "CN1CCN(C(=O)[C@H](CCCN[C@@H]2C[C@H]2c2ccc(F)cc2)NC(=O)c2ccc(-n3ccnn3)cc2)CC1", "cell line": "MOLM-13", "technique": "resazurin", "time": "96 h", "quantity": "EC50", "result": "0.00538 µM"}
{"Compound": "Cn1cc(C(c2ccc(C(=O)O)cc2)c2cn(C)c3ccccc23)c2ccccc21", "cell line": "KG-1", "tested at": "20 µM", "time": "48 h", "quantity": "inhibition", "result": "25%"}
{"Compound": "COc1ccccc1S(=O)(=O)Nc1ccc2c(c1)CN(C)C(=O)N2", "cell line": "PL-21", "technique": "ATP luminescence", "quantity": "GI50", "result": "10 µM"}
{"Compound": "COc1cc(-c2ccc(-c3ccc(C(=N)N)nc3)s2)cc(OC)c1OC", "cell line": "Malme-3M", "technique": "SRB", "quantity": "GI50", "result": "1.53 µM"}
{"Compound": "Cn1cc(C(c2ccc(/C=C/C(=O)O)s2)c2cn(C)c3ccccc23)c2ccccc21", "cell line": "KG-1", "tested at": "20 µM", "time": "48 h", "quantity": "inhibition", "result": "7%"}
{"Compound": "CCn1c2ccccc2c2cc(C3CC(c4cc5cccc(OC)c5oc4=O)=NN3c3cccc(Cl)c3)ccc21 (centres unmarked)", "cell line": "NRK-52E", "technique": "MTT", "time": "24 h", "quantity": "IC50", "result": "24.2 µM"}
{"Compound": "COc1ccc(-c2ccc(-c3ccc(C(=N)N)nc3)s2)cc1Cl", "cell line": "Malme-3M", "technique": "SRB", "quantity": "GI50", "result": "1.78 µM"}
